Bioassay records from PubChem.
An excerpt weighted towards active compounds, which were near 2.3% of everything screened.
TRPC4 potent – allosteric potentiators of mouse TRPC4 channel; HEK293 TRPC4beta/mu-opioid, DAMGO EC20, Fluo-4 Ca2+ flux; hits give high values; B-score at 10 µM; actives 0.42% (n = 310,000);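 active = B-score of calcium response area above 5 SD of library B-scores, with initial fluorescence ratio within 5 SD of library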
TRPC6 inh – blocks the mouse TRPC6 cation channel; Q61143; HEK293-TRPC6, membrane potential dye, ACh-evoked depolarization; hits give low values; B-score at 10 µM; actives 1.1% (n = 310,000);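 active = B-score under library mean minus 3 SD, initial fluorescence not abnormally high, positive integrated signal ratio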;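 note: B-score derived from integrated fluorescence ratio over the kinetic read; more negative B-score means stronger inhibition of depolarization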
Target sequence (Q61143 whole entry, looked up): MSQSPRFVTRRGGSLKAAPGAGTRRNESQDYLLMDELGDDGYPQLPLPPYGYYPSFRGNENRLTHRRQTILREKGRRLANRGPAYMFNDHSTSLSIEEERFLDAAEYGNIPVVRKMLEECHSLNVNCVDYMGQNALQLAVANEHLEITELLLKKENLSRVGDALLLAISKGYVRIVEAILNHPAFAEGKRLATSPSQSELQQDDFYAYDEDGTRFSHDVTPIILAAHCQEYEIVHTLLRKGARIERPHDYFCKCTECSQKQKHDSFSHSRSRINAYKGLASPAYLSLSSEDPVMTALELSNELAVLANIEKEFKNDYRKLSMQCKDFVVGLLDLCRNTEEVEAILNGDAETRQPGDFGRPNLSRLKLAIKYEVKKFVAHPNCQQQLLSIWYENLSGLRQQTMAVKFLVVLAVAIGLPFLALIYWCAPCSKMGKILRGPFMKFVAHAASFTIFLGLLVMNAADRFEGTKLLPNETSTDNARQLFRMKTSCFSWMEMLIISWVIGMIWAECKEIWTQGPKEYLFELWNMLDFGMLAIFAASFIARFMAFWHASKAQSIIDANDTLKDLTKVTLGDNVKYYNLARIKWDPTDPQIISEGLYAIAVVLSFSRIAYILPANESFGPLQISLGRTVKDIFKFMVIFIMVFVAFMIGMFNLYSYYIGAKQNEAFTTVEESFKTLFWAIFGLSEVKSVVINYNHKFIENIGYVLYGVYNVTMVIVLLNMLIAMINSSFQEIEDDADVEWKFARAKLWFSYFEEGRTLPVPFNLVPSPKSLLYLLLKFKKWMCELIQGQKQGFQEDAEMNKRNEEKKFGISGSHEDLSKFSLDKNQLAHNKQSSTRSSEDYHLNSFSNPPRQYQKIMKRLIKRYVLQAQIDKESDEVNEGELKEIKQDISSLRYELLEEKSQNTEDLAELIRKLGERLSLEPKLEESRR
TRPC6 activator – activators of mouse TRPC6 channel; actives 0.13% (n = 310,000); AID 2550; B-score at 10 µM; HEK293-TRPC6 membrane potential dye fluorescence; hits give high values;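 active = B-score of the integrated fluorescence ratio above library mean plus 3 SD, and starting fluorescence ratio within library mean plus 5 SD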;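 note: higher score means more depolarization so channel activation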
TRPC4 block – inhibitors of mouse TRPC4 channel | Q9QUQ5 | HEK293 TRPC4beta/mu-opioid, DAMGO-evoked Fluo4 calcium flux; hits give low values | B-score at 10 µM | actives 0.39% (n = 300,000) | AID 2247;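 active = B-score over 3 SD under the library average, no early fluorescence shift, positive overall ratio signal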
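Material: HEK293 cells with stable TRPC4beta plus mu-opioid receptor expression / Probe or stimulus: DAMGO in two steps, submaximal then maximal / Compound: single concentration per test compound / Technique: kinetic Fluo4 fluorescence imaging of calcium influx / Read-out: per-well B score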
TRPC4 act – opens the mouse TRPC4 cation channel. AID 2237. HEK293 TRPC4beta/mu-opioid, Fluo4 calcium fluorescence; hits give high values. actives 0.49% (n = 310,000). B-score at 10 µM. Q9QUQ5;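 active = B-score above 5 SD of library B-scores, and initial fluorescence ratio not above library mean plus 5 SD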;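 note: positive B-score marks a calcium rise read as TRPC4 activation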
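Material: TRPC4beta and mu-opioid receptor HEK293 stable cells | Incubation: 45 min room-temperature Fluo4 loading, 110 s read | Detection: Kinetic Fluo4 calcium fluorescence | Measure: Integrated baseline-normalised fluorescence ratio, converted to per-well B score | Benchmarks: Low control buffer alone, high control maximal DAMGO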
TRPC4 sel inh 2 – second selectivity test of TRPC6 inhibitors: effect on mouse TRPC4 | shares compounds with TRPC6 inh | HEK293 TRPC4/MOR, membrane potential dye fluorescence; channel activated by saturating DAMGO dose | inhibition, % at 10 µM | actives 42% (n = 920);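 active = compounds whose fluorescence signal differed from control wells by over 3 SD, either direction, in both duplicate plates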
TRPC4 spec – selectivity of TRPC6 inhibitors: effect on mouse TRPC4; activity change, negative = inhibition, % at 10 µM; HEK293 TRPC4/mu-opioid, membrane potential fluorescence; actives 61% (n = 920); shares compounds with TRPC6 inh;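 active = rise or fall in signal beyond 3 SD of buffer-only wells in both replicate plates, either sign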;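 note: integrated kinetic ratio of fluorescence range over baseline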
HEK293 MPD ctr 2-1 – second counter-screen for TRPC6 inhibitors: parental HEK293 cells; shares compounds with TRPC6 inh; parental HEK293 membrane potential dye fluorescence; maximal acetylcholine challenge after compound addition; signal change vs control, % at 10 µM; actives 31% (n = 920);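 active = membrane potential signal moving either way by over 3 SD of the maximum-effect control, in both duplicate plates, meaning non-specific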
HEK293 MPD ctr-1 – parental HEK293 nonspecific activity of TRPC6 inhibitors. shares compounds with TRPC6 inh. parental HEK293 membrane potential dye fluorescence. membrane potential signal change, % at 10 µM. actives 60% (n = 920);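 active = membrane potential signal shifting up or down by more than 3 SD of buffer-only wells, on both duplicate plates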
HEK293 MPD ctr-2 – counter-screen for TRPC6 modulators: effect in parental HEK293 cells; membrane potential signal change, % at 10 µM; AID 488924; actives 51% (n = 2,400); shares compounds with TRPC6 inh; membrane potential dye fluorescence;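 active = membrane potential signal moves up or down beyond 5 SD from buffer-only wells, on both duplicate plates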
HEK293 MPD ctr 2-2 – second check of TRPC6 modulator effects in parental HEK293 cells; shares compounds with TRPC6 inh; membrane potential dye fluorescence; after compound, maximal acetylcholine stimulation; inhibition, % at 10 µM; actives 14% (n = 2,400); AID 488926;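 active = membrane potential signal drops by more than 5 SD from the mean control signal, in both duplicate plates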
TRPC4/MOR mod – mouse TRPC4 off-target activity of TRPC6 modulators; shares compounds with TRPC6 inh; HEK293 TRPC4/mu-opioid, membrane potential fluorescence; percent change from control (negative = decrease, positive = increase), % at 10 µM; actives 69% (n = 2,400);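 active = membrane potential signal moved up or down beyond 5 SD of buffer control wells, in both duplicate plates, actives on both sides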
TRPC4/MOR inh 2 – mouse TRPC4 off-target activity of TRPC6 modulators, second screen | AID 488928 | inhibition, % at 10 µM | HEK293 TRPC4/mu-opioid, membrane potential dye fluorescence; stimulated with maximal-effect DAMGO | shares compounds with TRPC6 inh | actives 55% (n = 2,400);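 active = drop in membrane potential signal beyond 5 SD of the control wells in both duplicate plates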;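 note: TRPC4 counter screen for TRPC6 hits run under conditions tuned for TRPC6 not TRPC4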
TRPC6 block conf – mouse TRPC6 inhibitor confirmation | shares compounds with TRPC6 inh | HEK293-TRPC6, membrane potential dye, ACh-evoked depolarization | inhibition, % at 10 µM | actives 43% (n = 3,300);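 active = fluorescence ratio falls more than 5 SD below the full-stimulation control mean, in both duplicate runs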;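 note: integrated fluorescence ratio of peak minus minimum over baseline after agonist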
TRPC6 act confirm – mouse TRPC6 activator confirmation. actives 11% (n = 2,800). HEK293-TRPC6 membrane potential dye fluorescence, FDSS. activation, % at 10 µM. AID 488961. shares compounds with TRPC6 inh;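 active = ratio signal rise beyond 5 SD above unstimulated control wells' mean, seen in both duplicate runs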
Hits are given with their value; – = inactive; · = no result given.

SMILES | TRPC4 potent | TRPC6 inh | TRPC6 activator | TRPC4 block | TRPC4 act | HEK293 MPD ctr-2 | HEK293 MPD ctr 2-2 | TRPC4/MOR mod | TRPC4/MOR inh 2 | TRPC6 block conf | TRPC6 act confirm | others
Cc1ccc(-c2nn(-c3cc(N4CCNCC4)ccc3[N+](=O)[O-])c(=O)c3ccccc23)cc1 | – | -9.6 | – | – | – | · | · | · | · | – | – | TRPC4 sel inh 2=51%;TRPC4 spec=-11%;HEK293 MPD ctr 2-1=–;HEK293 MPD ctr-1=–
CC(=O)c1cccc(NC(=O)CC2Oc3ccc(C)cc3NC2=O)c1 (stereo not given) | – | – | – | – | – | · | · | · | · | · | ·
Nc1c2c(nc3ccccc13)CSCC2 | – | -7.21 | – | – | – | · | · | · | · | 55.4% | – | TRPC4 sel inh 2=13.0%;TRPC4 spec=-29.6%;HEK293 MPD ctr 2-1=–;HEK293 MPD ctr-1=-481.5%
CCOC(=O)c1nc2cc3n(c(C)c-2c1C)C(C)C(C)=C3C (stereo not given) | – | -8.1 | – | – | – | · | · | · | · | – | – | TRPC4 sel inh 2=70%;TRPC4 spec=7.3%;HEK293 MPD ctr 2-1=-192%;HEK293 MPD ctr-1=–
C/C(=N\Nc1ncnc2sc(C)c(C)c12)c1ccccn1 | 15 | – | 17 | – | – | 316% | – | 50% | – | – | 75%
CN1CCN(c2ncccc2S(=O)(=O)N2CCCCC2)CC1 | – | -7 | – | – | – | · | · | · | · | 78% | – | TRPC4 sel inh 2=–;TRPC4 spec=-0.1%;HEK293 MPD ctr 2-1=-41%;HEK293 MPD ctr-1=0.9%
CCN1CCN(CCOc2ccc(Br)cc2C)CC1 | – | – | – | – | – | · | · | · | · | · | ·
COc1ccc(OC)c(Nc2nc(NCCO)c3ccccc3n2)c1 | – | -9 | – | -5 | – | · | · | · | · | 79% | – | TRPC4 sel inh 2=44%;TRPC4 spec=-24%;HEK293 MPD ctr 2-1=32%;HEK293 MPD ctr-1=-274%
Cc1ccc(CCC(=O)Nc2ccc(C)c(C)c2)o1 | – | – | – | – | – | · | · | · | · | · | ·
Cc1ccc(C)c(N2CCN(c3ccncc3N)CC2)c1 | – | -6.47 | – | – | – | – | – | – | 52.5% | – | –
O=C(Nc1cccc(Br)c1)c1cc(S(=O)(=O)N2CCOCC2)cs1 | – | – | – | – | – | · | · | · | · | · | ·
CCC(C)NC(=O)c1ccc(C)c(NC(=O)C2=C(C)OCCS2)c1 (stereo not given) | – | – | – | – | – | · | · | · | · | · | ·
Cc1ccc(NS(=O)(=O)c2ccc(C(=O)N3CCC3)cc2)cc1 | – | – | – | – | – | · | · | · | · | · | ·
COC(=O)c1ccc(CSc2nc3ccccc3c(=O)n2C)o1 | – | – | – | – | – | · | · | · | · | · | ·
COc1cc2c(cc1OC)C(c1ccc(-c3ccccc3Cl)o1)=NCC2 | – | -6.2 | – | – | – | -190% | – | -48% | 52% | 40% | –
CCOC(=O)Nc1ccc2c(c1)N(CCCN(C)C)c1ccccc1CC2 | – | -7.8 | – | – | – | · | · | · | · | 51% | – | TRPC4 sel inh 2=–;TRPC4 spec=–;HEK293 MPD ctr 2-1=–;HEK293 MPD ctr-1=–
O=C(CNc1ccc(Oc2ccccc2)cc1)N1CCOCC1 | – | -5.72 | – | – | – | – | – | – | – | – | –
COc1ccccc1Nc1nc(N)nc(CSC(=S)N2CCCCC2)n1 | – | -9.5 | 11 | – | – | – | – | – | – | – | –
CCNC(=O)OCC(CC)NC(=O)OCC(C)C (stereo not given) | – | – | – | – | – | · | · | · | · | · | ·
Cc1cc(C)nc(NC2=NCC(=O)N2c2cc(Cl)cc(Cl)c2)n1 | – | – | – | – | – | · | · | · | · | · | ·
O=C(/C=C/Sc1ccc(C(F)(F)F)cn1)c1ccccc1 | – | – | – | – | – | · | · | · | · | · | ·
Cc1cc(C(C)(C)C)cc(C)c1CCNC(=O)c1ccc[n+]([O-])c1 | – | – | – | – | – | · | · | · | · | · | ·
CCOC(=O)c1cnc2c(C(=O)OC)cccc2c1NCc1cccnc1 | – | -6.16 | – | – | – | – | – | 14.5% | – | – | –
COc1cccc(NC(=O)c2ccccc2Oc2ccccc2)c1 | – | -5.3 | – | – | – | – | – | 14% | – | – | –
CC(C)Cc1csc(NC(=O)c2ccccc2Cl)c1C(=O)O | – | – | – | – | – | · | · | · | · | · | ·
SMILES | TRPC4 potent | TRPC6 inh | TRPC6 activator | TRPC4 block | TRPC4 act | HEK293 MPD ctr-2 | HEK293 MPD ctr 2-2 | TRPC4/MOR mod | TRPC4/MOR inh 2 | TRPC6 block conf | TRPC6 act confirm | others
O=[N+]([O-])c1ccc2nc(-c3ccncc3)[nH]c2c1 | – | -6.4 | – | – | – | -304% | 60% | -52% | 36% | – | –
CC(C)COc1ccc(Br)cc1CNC(C)(C)C | – | -8.8 | – | – | – | 584% | 120% | 128% | 83% | 106% | ·
Nc1ccccc1Nc1cc(-c2ccccc2)nn1-c1cccc(Cl)c1 | – | -5.6 | – | – | – | – | – | – | 30% | – | –
Cc1scc2c1N(C(=O)CN1CCN(C)CC1)c1ccccc1NC2=O | – | -6.5 | – | – | – | – | 86% | – | – | 78% | –
CC1CCCN(C(=O)c2ccc(-c3ccccc3Cl)o2)C1 (stereo not given) | – | -5.09 | – | – | – | – | – | 15.0% | – | – | ·
Cc1c(C(=O)N2C[C@@H](C)O[C@@H](C)C2)oc2c(F)cccc12 | – | – | – | – | – | · | · | · | · | · | ·
CC(=O)N(C)c1nnc(-c2cnccn2)s1 | – | -6.5 | – | – | – | -234% | – | -32% | – | – | –
CN1CCN(c2ccccc2NC(=O)c2ccc(-c3ccc(Cl)c(Cl)c3)o2)CC1 | – | – | – | – | – | · | · | · | · | · | ·
